The source made the active and inactive calls. The rule behind the calls is not given here.
How the values were obtained:
[1] = system: Woodchuck hepatitis virus; assay: Antiviral activity against Woodchuck hepatitis virus infected in woodchuck assessed as absent of lesion in portal hepatitis at 15 mg/kg, po qd measured on 12th week on 48 weeks study; format: functional, organism-based; parameters: dose 15 mg/kg
In short: (§1)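 Adult chronic WHV-carrier woodchucks (neonatally inoculated), 5 per group, given drug once daily by dose syringe in semisynthetic liquid diet, for 48 weeks; placebo got diet alone. Ultrasound-guided needle liver biopsies under ketamine/xylazine anesthesia at pretreatment, weeks 12, 36, 48 and 12 weeks post-withdrawal. Biopsies were formalin-fixed, paraffin-embedded and H&E stained. Portal and lobular hepatitis were graded 0 (absent) to 4 (most severe).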

[2] = system: Woodchuck hepatitis virus; assay: Antiviral activity against Woodchuck hepatitis virus infected in woodchuck assessed as reduction of viral antigen positive hepatocytes at 15 mg/kg, po qd measured on 12th week on 48 weeks study (reference value: 55 +/- 32 %); format: functional, Hepatocyte; parameters: scale not given: the % may be the effect or the level left
In short: (§2)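 Chronic WHV-carrier woodchucks, 5 per group, 15 mg/kg/day oral once daily for 48 weeks in liquid diet. Liver biopsies were taken at pretreatment, weeks 12, 36, 48 and week 60. Percentage of hepatocytes positive for WHcAg was given as group mean ± SD and compared with pretreatment and placebo.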

[3] = system: Marmota monax; assay: Toxicity in Woodchuck hepatitis virus infected woodchuck assessed as increase of liver aspartate aminotransferase activity at 15 mg/kg, po qd for 48 weeks; format: organism-based; parameters: dose 15 mg/kg, route oral; conditions: in vivo, 8064 h
In short: (§3)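 Woodchucks chronically infected with WHV, 5 per group, received oral drug once daily in liquid diet for 48 weeks; placebo got diet only. Serum chemistry (GGT, ALP, ALT, AST, SDH, among others) was run 2 weeks pretreatment, at week 0, every other week to week 12, then monthly to week 48. Sampling continued at 2, 4, 6, 8 and 12 weeks post-treatment.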

[4] = system: Woodchuck hepatitis virus; assay: Antiviral activity against Woodchuck hepatitis virus infected in woodchuck assessed as reduction of viral RNA level per ug of total cell DNA at 15 mg/kg, po qd measured on 36th week on 48 weeks study (reference value: 33 +/- 21 pg); format: functional
In short: (§4)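 Chronic WHV-carrier woodchucks, 5 per group, 15 mg/kg/day oral once daily for 48 weeks in liquid diet. Needle liver biopsies were snap-frozen in liquid nitrogen and stored at −70°C. Hepatic WHV DNA replicative intermediates were quantified by Southern blot (pg/μg total cell DNA) and WHV RNA by Northern blot; group means ± SD were compared with pretreatment and placebo.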

[5] = system: Marmota monax; assay: Toxicity in Woodchuck hepatitis virus infected woodchuck assessed as effect on hematological parameters at 15 mg/kg, po qd for 48 weeks measured up to 60 weeks; format: organism-based; parameters: dose 15 mg/kg, route oral; conditions: in vivo
In short: (§5)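 Chronic WHV-carrier woodchucks, 5 per group, were dosed orally once daily in liquid diet for 48 weeks, with a placebo diet-only group. Body weights were monitored. Complete blood counts were taken 2 weeks pretreatment, at weeks 12, 36 and 48 of treatment, and 12 weeks after withdrawal. Values were compared with placebo controls.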

[6] = system: Woodchuck hepatitis virus; assay: Antiviral activity against Woodchuck hepatitis virus infected in woodchuck assessed as reduction of viral DNA replicative intermediate level per ug of total cell DNA at 15 mg/kg, po qd for 48 weeks (reference value: 995 +/- 736 pg); format: functional; in short: as §4
[7] = system: Woodchuck hepatitis virus; assay: Antiviral activity against Woodchuck hepatitis virus infected in woodchuck assessed as reduction of viral DNA replicative intermediate level per ug of total cell DNA at 15 mg/kg, po qd measured on 36th week on 48 weeks study (reference value: 1132 +/- 738 pg); format: functional; in short: as §4
[8] = system: Woodchuck hepatitis virus; assay: Antiviral activity against Woodchuck hepatitis virus infected in woodchuck assessed as reduction of viral antigen level in serum at 15 mg/kg, po qd for 48 weeks measured on 60th week (reference value: 3.3 +/- 1.6 log10 ng/ml); format: functional
[9] = system: Woodchuck hepatitis virus; assay: Antiviral activity against Woodchuck hepatitis virus infected in woodchuck assessed as frequency of hepatocytes expressing viral antigen at 15 mg/kg, po qd for 48 weeks; format: functional, Hepatocyte
In short: (§6)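 Chronic WHV-carrier woodchucks, 5 per group, given 15 mg/kg/day orally once daily for 48 weeks in liquid diet; placebo is diet alone. Liver biopsies at pretreatment, weeks 12, 36, 48 and 12 weeks after withdrawal. Cytoplasmic WHsAg staining scored 0–4: 1 ≤1%, 2 ≤2%, 3 ≤5%, 4 ≥10% of hepatocytes.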

[10] = system: Woodchuck hepatitis virus; assay: Antiviral activity against Woodchuck hepatitis virus infected in woodchuck assessed as frequency of hepatocytes expressing viral antigen at 15 mg/kg, po qd measured on 36th week on 48 weeks study; format: functional, Hepatocyte; in short: as §6
[11] = system: Woodchuck hepatitis virus; assay: Antiviral activity against Woodchuck hepatitis virus infected in woodchuck assessed as absent of lesion in lobular hepatitis at 15 mg/kg, po qd measured on 12th week on 48 weeks study; format: functional, organism-based; parameters: dose 15 mg/kg; in short: as §1
[12] = system: Woodchuck hepatitis virus; assay: Antiviral activity against Woodchuck hepatitis virus infected in woodchuck assessed as reduction of viral antigen level in serum at 15 mg/kg, po qd measured on 36th week on 48 weeks study (reference value: 3.8 +/- 1.3 log10 ng/ml); format: functional
[13] = system: Marmota monax; assay: Toxicity in Woodchuck hepatitis virus infected woodchuck assessed as change in body weight at 15 mg/kg, po qd for 48 weeks measured up to 60 weeks; format: organism-based; parameters: dose 15 mg/kg, route oral; conditions: in vivo; in short: as §5
[14] = system: Woodchuck hepatitis virus; assay: Antiviral activity against Woodchuck hepatitis virus infected in woodchuck assessed as reduction of viral antigen positive hepatocytes at 15 mg/kg, po qd for 48 weeks measured on 60th week (reference value: 26 %); format: functional, Hepatocyte; parameters: scale not given: the % may be the effect or the level left; in short: as §2
[15] = system: Marmota monax; assay: Toxicity in Woodchuck hepatitis virus infected woodchuck assessed as increase of liver sorbitol dehydrogenase activity at 15 mg/kg, po qd measured on 28 to 48 weeks on 48 week study; format: organism-based; parameters: dose 15 mg/kg, route oral; conditions: in vivo; in short: as §3
[16] = system: Woodchuck hepatitis virus; assay: Antiviral activity against Woodchuck hepatitis virus infected in woodchuck assessed as absent of lesion in portal hepatitis at 15 mg/kg, po qd for 48 weeks measured on 60th week; format: functional, organism-based; parameters: dose 15 mg/kg
In short: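 Chronic WHV-carrier adult woodchucks (inoculated at 3 days of age), 5 per group, dosed orally once daily for 48 weeks by dose syringe, drug in saline suspended in semisynthetic liquid diet; placebo is diet alone. Ultrasound-guided needle liver biopsies under ketamine/xylazine, formalin-fixed, H&E stained; portal and lobular hepatitis graded 0 (absent) to 4 (most severe).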

[17] = system: Woodchuck hepatitis virus; assay: Antiviral activity against Woodchuck hepatitis virus infected in woodchuck assessed as absent of lesion in portal hepatitis at 15 mg/kg, po qd for 48 weeks; format: functional, organism-based; parameters: dose 15 mg/kg; in short: as §1
[18] = system: Woodchuck hepatitis virus; assay: Antiviral activity against Woodchuck hepatitis virus infected in woodchuck assessed as reduction of viral antigen level in serum at 15 mg/kg, po qd for 48 weeks (reference value: 3.8 +/- 1.3 log10 ng/ml); format: functional
[19] = system: Woodchuck hepatitis virus; assay: Antiviral activity against Woodchuck hepatitis virus infected in woodchuck assessed as reduction of viral antigen positive hepatocytes at 15 mg/kg, po qd measured on 36th week on 48 weeks study (reference value: 41 +/- 25 %); format: functional, Hepatocyte; parameters: scale not given: the % may be the effect or the level left; in short: as §2
[20] = system: Woodchuck hepatitis virus; assay: Antiviral activity against Woodchuck hepatitis virus infected in woodchuck assessed as frequency of hepatocytes expressing viral antigen at 15 mg/kg, po qd measured on 12th week on 48 weeks study; format: functional, Hepatocyte; in short: as §6
[21] = system: Woodchuck hepatitis virus; assay: Antiviral activity against Woodchuck hepatitis virus infected in woodchuck assessed as reduction of viral RNA level per ug of total cell DNA at 15 mg/kg, po qd measured on 12th week on 48 weeks study (reference value: 46 +/- 25 pg); format: functional; in short: as §4
[22] = system: Marmota monax; assay: Toxicity in Woodchuck hepatitis virus infected woodchuck assessed as increase of liver alanine aminotransferase activity at 15 mg/kg, po qd for 48 weeks; format: organism-based; parameters: dose 15 mg/kg, route oral; conditions: in vivo, 8064 h; in short: as §3

Row | SMILES | Activity [1] | Activity [2] [%] | Activity [3] | Activity [4] [pg] | Activity [5] | Activity [6] [pg] | Activity [7] [pg] | Activity [8] [log10ng/ml] | Activity [9] [%] | Activity [10] [%] | Activity [11] | Activity [12] [log10ng/ml] | Activity [13] | Activity [14] [%] | Activity [15] | Activity [16] | Activity [17] | Activity [18] [log10ng/ml] | Activity [19] [%] | Activity [20] [%] | also measured
1 | CC(C)(C)C(=O)OCOP(=O)(COCCn1cnc2c(N)ncnc21)OCOC(=O)C(C)(C)C [ADEFOVIR DIPIVOXIL] | Active | 21 | Toxic | 34 | Non-toxic | 151 | 324 | 5 | 2 | 5 | Active | 4.8 | Non-toxic | 48 | Toxic | Active | Active | 4.1 | 45 | 1 | Activity [21]: 33 pg; Activity [22]: Toxic
2 | CC(C)OC(=O)OCOP(=O)(CO[C@H](C)Cn1cnc2c(N)ncnc21)OCOC(=O)OC(C)C.O=C(O)/C=C/C(=O)O [TENOFOVIR DISOPROXIL FUMARATE] | Active | 30 | Toxic | 25 | Non-toxic | 704 | 443 | 4 | 1 | 1 | Active | 2.9 | Non-toxic | 39 | Toxic | Active | Active | 3.6 | 20 | 0 | Activity [21]: 30 pg; Activity [22]: Toxic

Source: ChEMBL document CHEMBL1687712, “Antiviral effects of lamivudine, emtricitabine, adefovir dipivoxil, and tenofovir disoproxil fumarate administered orally alone and in combination to woodchucks with chronic woodchuck hepatitis virus infection” (Antimicrob Agents Chemother, 2008)
